Assay [1] concerns the target T1, Glutamate NMDA receptor (Rattus norvegicus) (UniProt P35439+Q00959+Q00960+Q00961+Q62645+Q8VHN2+Q9R1M7). The assay is described as follows: Apparent dissociation constant of [3H]glycine from N-methyl-D-aspartate glutamate receptor of rat cortical slices. The assay is classed as protein-complex assay. In a few lines: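 Antagonism of NMDA-induced depolarizations in a rat cortical slice preparation, where endogenous glycine is present at supersaturating levels. Apparent Kb was obtained from dose ratios, with a dose ratio under 2 at a stated concentration reported as ">". Kb values are means of at least three experiments.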

Assay [2] concerns the target T2, Glutamate receptor ionotropic, kainate (Rattus norvegicus) (UniProt P22756+Q01812+P42260+P42264+Q63273). Briefly: Apparent dissociation constant for [3H]kainate from Ionotropic glutamate receptor kainate of rat cortical slices. The assay is classed as protein-complex assay. Summed up: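 Functional antagonism of kainate-induced depolarizations in rat cortical slices. Apparent Kb was obtained from dose ratios, with a dose ratio under 2 at a stated concentration reported as ">". Kb values are means of at least three experiments.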

For assay [3], the target named is T1, Glutamate NMDA receptor (Rattus norvegicus). The assay is described as follows: Apparent dissociation constant of [3H]glycine from N-methyl-D-aspartate glutamate receptor in rat cortical slice preparation expressed as log values. Summed up: (§1)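 Rat cortical slice preparation; test compound antagonism of depolarizations evoked by agonists N-methyl-D-aspartic acid, quisqualic acid or kainic acid, expressed as apparent Kb.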

Assay [4] deals with Glutamate NMDA receptor. Briefly: Inhibition of [3H]glycine binding to glycine site of N-methyl-D-aspartate glutamate receptor in rat cortical membranes. The class given is cell membranes, Membrane.
Assay [5] has as its target T2, Glutamate receptor ionotropic, kainate (Rattus norvegicus). Briefly: Apparent dissociation constant of [3H]kainate from Ionotropic glutamate receptor ionotropic kainate was determined in rat cortical slice preparation. In a few lines:
as §1

The target in assay [6] is Glutamate receptor ionotropic, AMPA (Rattus norvegicus, UniProt P19490+P19491+P19492+P19493). Briefly: Inhibition of [3H]-AMPA binding to AMPA receptor of rat cortical membrane.
Assay [7] deals with Glutamate receptor ionotropic, kainate. Briefly: Inhibition of [3H]-kainic acid binding to kainate receptor of rat cortical membrane.
Assay [8] has as its target T2, Glutamate receptor ionotropic, kainate (Rattus norvegicus). Briefly: Apparent dissociation constant of [3H]kainate from ionotropic glutamate receptor kainate of rat cortical slice at 100 uM; Inactive. The class given is protein-complex assay. In a few lines: as §1
Assay [9] concerns the target T3, Glutamate receptor ionotropic, AMPA (Rattus norvegicus) (UniProt P19491+P19492+P19493+P19490). Briefly: Apparent dissociation constant of [3H]AMPA from Quisqualate receptor was determined in rat cortical slice preparation at 100 uM; Inactive. In a few lines:
as §1

The target of assay [10] is T1, Glutamate NMDA receptor (Rattus norvegicus). Briefly: Apparent dissociation constant of [3H]-glycine from N-methyl-D-aspartate glutamate receptor in rat cortical slice preparation at 100 uM; Inactive. Summed up: as §1
The target of assay [11] is T3, Glutamate receptor ionotropic, AMPA (Rattus norvegicus). Briefly: Apparent dissociation constant of [3H]AMPA from quisqualate receptor of rat cortical slices. The assay is classed as protein-complex assay. Summed up:
as §1

Assay [12] has as its target Glutamate NMDA receptor. The assay is described as follows: Inhibition of [3H]-glutamate binding to N-methyl-D-aspartate glutamate receptor of rat cortical membranes. The class given is cell membranes, Membrane.
Assay [13] deals with T3, Glutamate receptor ionotropic, AMPA (Rattus norvegicus). The assay is described as follows: Apparent dissociation constant of [3H]-AMPA from Quisqualate receptor of rat cortical slice at 30 uM; Inactive. The assay is classed as protein-complex assay. Summed up:
as §1

The target of assay [14] is T1, Glutamate NMDA receptor (Rattus norvegicus). Briefly: Apparent dissociation constant of [3H]-glycine from N-methyl-D-aspartate glutamate receptor in rat cortical slice at 30 uM; Inactive. In a few lines: as §1
The target in assay [15] is Glutamate NMDA receptor. The assay is described as follows: Inhibition of [3H]glycine binding to N-methyl-D-aspartate glutamate receptor of rat cortical membranes. The class given is cell membranes, Membrane. Summed up:
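[3H]Glycine radioligand binding to rat cortical membranes. IC50 is the concentration inhibiting 50% of specific binding, taken from at least two experiments and given as the mean of two to four determinations (geometric mean).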

Active and inactive are the calls of the source. No cut-off for these calls is given here.

Regarding `O=[N+]([O-])c1cc2nc(O)c(O)nc2cc1[N+](=O)[O-]`, the Kb in [1] is 5.3 µM; in [2], 1.29 µM.
On to `O=C(O)c1cc(O)c2c(Cl)cccc2n1`, for which the -Log 1/Kb in [3] worked out at 4.43. This molecule also registered an IC50 on Glutamate NMDA receptor [4] of 5.2 µM. Further, in assay [5], the Kb is over 100 µM.
As for `O=C(O)c1cc(=O)c2ccccc2[nH]1` [TRANSTORINE], the IC50 in assay [6] is 101 µM; in [7] it was over 1000 µM. For the same molecule, the Kb in [5] is 89 µM.
`O=C(O)c1cc(O)c2c(Cl)c(Cl)c(Cl)cc2n1`: at Glutamate NMDA receptor [4], the IC50 amounted to 2.4 µM. The Kb in assay [5] was determined as 14 µM.
Take `Cn1c(C(=O)O)cc(=O)c2c(Cl)cc(Cl)cc21`: the Kb entry in [8], in assay [9] and in assay [10] was “inactive” each time. In addition, at Glutamate NMDA receptor [4], the IC50 is over 100 µM.
On Glutamate NMDA receptor [4], `Oc1nc2cccc(Cl)c2nc1O` gave an IC50 of 56.3 µM. In addition, the Kb in [5] is over 100 µM.
Take `CCc1ccc2nc(C(=O)O)cc(O)c2c1`: the Kb in assay [11] and in assay [5] was over 100 µM throughout. Moreover, in assay [10], the Kb entry was “inactive”.
As to `O=C(O)CNc1cc(Cl)cc(Cl)c1`, the Kb result in [9] is “inactive”. Also, the IC50 at Glutamate NMDA receptor [4] came to 49 µM.
Turning to `Oc1nc2ccccc2nc1O`, the IC50 at Glutamate NMDA receptor [4] is 38.6 µM. Moreover, in assay [5], the Kb is over 100 µM.
With `O=C(O)c1cc(O)c2cc(C(F)(F)F)ccc2n1`, the Kb in [11] and in assay [5] was over 100 µM throughout. Besides, in assay [10], the Kb result was “inactive”.
Consider `O=C(O)c1cc(O)c2cccc(Cl)c2n1`, for which the Kb result in assay [8], in assay [9] and in [10] was “inactive” throughout. Further, the IC50 on Glutamate NMDA receptor [4] is over 100 µM.
As to `O=C(O)c1cc(O)c2c(Cl)cc(Cl)cc2n1`, the IC50 in assay [7] was over 300 µM; on Glutamate NMDA receptor [4], 0.2 µM; at Glutamate NMDA receptor [12], over 100 µM. Moreover, the Kb in assay [5] was over 30 µM.
Consider `O=C(O)c1cc(O)c2ccc(Cl)cc2n1` [7-CHLOROKYNURENIC ACID], for which the IC50 in [6] was 153 µM; in assay [7] it was over 1000 µM; at Glutamate NMDA receptor [4], 0.56 µM; on Glutamate NMDA receptor [12], 169 µM. Further, in [3], the -Log 1/Kb came out at 5.15. The Kb in assay [5] is 50 µM.
On to `COc1cc(C(=O)O)nc2cc(Cl)cc(Cl)c12`, for which the Kb entry in [8], in [9] and in assay [10] was “inactive” each time. The IC50 on Glutamate NMDA receptor [4] was 100 µM.
As for `Cc1cc2nc(O)c(O)nc2cc1C`, the Kb in assay [5] stood at 27 µM.
For the molecule `CSc1ccc2nc(C(=O)O)cc(O)c2c1`, the Kb amounted to 56 µM in assay [11] and 43 µM in assay [5].
On the same counts, the results for `O=C(O)c1cc(O)c2cc(F)ccc2n1` are 48 µM and 55 µM.
For `O=C(O)c1cc(O)c2cc([N+](=O)[O-])ccc2n1`, the Kb came out at 52 µM in [11] and 49 µM in assay [5]. In addition, the Kb entry in [10] was “inactive”.
`O=C(O)c1cc(O)c2cc(I)ccc2n1`: the Kb in [11] is 56 µM; in assay [5], 37 µM.
Consider `O=C(O)c1cc(O)c2cc(Cl)ccc2n1`, for which the IC50 in assay [6] was 41 µM; in [7], over 300 µM; on Glutamate NMDA receptor [4] it was over 100 µM; at Glutamate NMDA receptor [12], over 300 µM. Moreover, the Kb in [5] turned out to be 19 µM.
On to `Oc1nc2cc(Cl)cc(Cl)c2nc1O`, for which the IC50 on Glutamate NMDA receptor [4] worked out at 3.4 µM. Besides, in assay [5], the Kb was found to be 22 µM.
On the same counts, the results for `O=[N+]([O-])c1ccc2nc(O)c(O)nc2c1` are 8.3 µM and 4.6 µM.
Taken in the same sequence, the figures for `Oc1nc2cc(Cl)c(Cl)cc2nc1O` [2,3-DIHYDROXY-6,7-DICHLOROQUINOXALINE] were 3.1 µM and 9 µM.
Regarding `COc1nc2cc(C)c(C)cc2nc1O`, the Kb result in assay [13] and in assay [14] was “inactive” each time. The molecule also had an IC50 at Glutamate NMDA receptor [4] of over 100 µM. Further, in assay [5], the Kb worked out at 86 µM.
At Glutamate NMDA receptor [15], `O=c1[nH]c2cc([N+](=O)[O-])c([N+](=O)[O-])cc2[nH]c1=O` [DNQX] displayed an IC50 of 4.5 µM. This lies in the single-digit micromolar range.
For `Oc1nc2ccc(Cl)cc2nc1O`, the Kb in assay [5] is 26 µM.
With `Cc1ccc2nc(C(=O)O)cc(O)c2c1`, the Kb in assay [11] is 66 µM; in [5] it was 59 µM. Further, in [10], the Kb result was “inactive”.
In the case of `O=C(O)C(=O)Nc1cc(Cl)cc(Cl)c1`, the Kb entry in assay [9] was “inactive”. Further, the IC50 on Glutamate NMDA receptor [4] stood at 6.8 µM.
Take `COc1ccc2nc(C(=O)O)cc(O)c2c1`: the values for the Kb in assay [11] and in assay [5] were 87 µM and 32 µM, respectively. In [10], the Kb result was “inactive”.
In the case of `O=C(O)c1cc(O)c2ccc(I)cc2n1`, the -Log 1/Kb in assay [3] was 4.33. For the same molecule, the IC50 on Glutamate NMDA receptor [4] was determined as 3.6 µM.
Consider `O=C(O)c1cc(O)c2cc(Br)ccc2n1`, for which the Kb in [11] was 28 µM; in assay [5], 30 µM.
The molecule `Cc1cc2[nH]c(=O)c(=O)n(C)c2cc1C` yielded an IC50 at Glutamate NMDA receptor [4] of 6.6 µM. In addition, the Kb in [5] stood at 47 µM.

In general, IC50 refers to the concentration that gives 50% inhibition. A high value points to weaker potency.
